High-throughput results: PubChem BioAssay, SRMLSC
The entries come from a sample that favours hits as a whole.
HCT116 PTEN-null: growth suppressors of cells with PTEN tumor suppressor deletion. HCT116 PTEN-null viability, CellTiter-Glo, 60 h; active compounds read low. viability, % at 10 µM. actives 1.2% (n = 140,000). AID 827;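 active = viability at or below a set limit, 4 SD under the median of all tested compounds, cut at about 3.7% in these data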;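 note: PTEN knockout HCT116 line with beta catenin targeted HCT116 as companion control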
H69AR inhibit: blocks growth of human H69AR lung tumor cells; actives 6% (n = 85,000); H69AR lung tumor viability, ATP luminescence, 72 h; active compounds read low; viability, % at 10 µM;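 active = viability at or below 40%; inactive = viability above 40%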;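 note: multidrug resistant small cell line overexpressing MRP-1 efflux transporter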
Fibroblast inh: blocks proliferation of human lung fibroblasts. LL 47 human lung fibroblast viability, ATP luminescence; active compounds read low. viability, % at 10 µM. actives 1.1% (n = 85,000). AID 719;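 active = viability at or below 50% in the single dose screen; inactive = viability above 50%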;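 note: compound exposure lasted 72 h before the ATP readout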
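Material: Human LL 47 lung fibroblast cells | Input: 1,150 cells/well | Buffer or medium: IMEM plus 15% FBS | Compound dosing: 0.1% DMSO in all compound wells | Times: Overnight cell rest, 72 h compound treatment at 37 °C | Signal: CellTiter-Glo luminescence measuring cellular ATP | Measure: % viability versus median cells-only luminescence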
HCT116 bCat-KO: beta-catenin-lacking colon tumor cell growth suppression. actives 1.5% (n = 140,000). HCT116 beta-catenin knockout viability, CellTiter-Glo, 60 h; active compounds read low. viability, % at 10 µM;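 active = viability at or under a set limit, the compound median less 4 SD, cut at about 6% in these data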
HUVEC inhibit: human endothelial cell proliferation inhibition; HUVEC proliferation, CellTiter-Glo luminescence, 72 h; active compounds read low; viability, % at 10 µM (by protocol); actives 1.1% (n = 86,000);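 active = viability at or below 30%; inactive = viability above 30%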
Each line names hits and unclear results; the compound was inactive in the other large screens.

CCc1ccc2nc(SCC(=O)N3CC(=O)Nc4ccccc43)c(C#N)cc2c1	H69AR inhibit 5.2
CN1C2C=C3C(C#N)=C(N)C(C#N)(C#N)[C@H](c4c(F)cccc4F)[C@H]3C1CC2 (stereo partly drawn)	H69AR inhibit 18
O=C(CSc1ncnc2c1nnn2-c1ccc(F)cc1)N1CCN(c2ccccc2)CC1	H69AR inhibit 27 (no result: HCT116 PTEN-null, HCT116 bCat-KO)
Nc1ccc(-c2nc3c(Cl)cc(N)cc3[nH]2)cc1	H69AR inhibit 31
CC(NCCC(c1ccccc1)c1ccccc1)c1ccccc1 (stereo not drawn)	H69AR inhibit 0.2, Fibroblast inh 2.7, HCT116 bCat-KO 1.9, HUVEC inhibit 26
CCOC(=O)c1ccccc1NC(=O)CSc1nc2c(c(=O)n(C)c(=O)n2C)n1C	H69AR inhibit 32 (no result: Fibroblast inh)
CCOC(=O)N1CCC(NS(=O)(=O)c2cc3c(cc2Cl)NC(=O)CO3)CC1	H69AR inhibit 25, HCT116 bCat-KO 3.9
Cc1onc(-c2ccccc2)c1C(=O)NC(=S)Nc1sc2c(c1C#N)CCCC2	none (no result: H69AR inhibit, Fibroblast inh, HUVEC inhibit)
COc1ccc(N(C(=O)c2ccco2)S(=O)(=O)c2cc(Cl)c(Cl)cc2Cl)cc1	H69AR inhibit 20
CCCS(=O)(=O)c1c(S(=O)(=O)CCC)c2cnccn2c1C(=O)c1ccc(Cl)cc1	none
N#CCCN(Cc1cccnc1)C(=O)c1sc2cc(F)ccc2c1Cl	none (no result: H69AR inhibit, Fibroblast inh, HUVEC inhibit)
O=C(NNS(=O)(=O)c1ccc2ccccc2c1)c1cccnc1	none (no result: H69AR inhibit, Fibroblast inh, HUVEC inhibit)
O=C1c2ccccc2OC2(C=Cc3ccccc3O2)N1Cc1ccccc1 (stereo not drawn)	H69AR inhibit 11.6
Cc1nnc(-c2ccccc2)c(=O)n1/N=C/c1c(O)ccc2ccccc12	HCT116 bCat-KO 4.5 (no result: H69AR inhibit, Fibroblast inh, HUVEC inhibit)
Cc1ccc2c(Cl)cc(Cl)c(OCC(=O)NCc3ccco3)c2n1	none
O=C(COc1nnnc2ccccc12)N1CCCc2ccccc21	none
COc1ccc(CC(=O)OCC(=O)NCCc2ccccc2)cc1OC	none (no result: H69AR inhibit, Fibroblast inh, HUVEC inhibit)
CCCOc1ccc(-c2cnc(N)s2)cc1	none (no result: H69AR inhibit, Fibroblast inh, HUVEC inhibit)
Cc1ccc([N+](=O)[O-])cc1N/C=C1\CCc2ccccc2C1=O	none (no result: H69AR inhibit, Fibroblast inh, HUVEC inhibit)
Cn1c(=O)n(CCc2ccccc2)c(=O)c2c1nc1n2CCCN1Cc1ccccc1	H69AR inhibit 27
CC1(C)CCCC(C)(C)N1CC(O)COCCOc1ccc(Br)cc1 (stereo not drawn)	none (no result: H69AR inhibit, Fibroblast inh, HUVEC inhibit)
CCOC(=O)Cn1c2ccc(OC)cc2c2nc3ccccc3nc21	H69AR inhibit 24
CN(C1=C(NC(=O)c2ccc(Cl)cc2)C(=O)c2ccccc2C1=O)c1ccccc1	HCT116 PTEN-null 1.6, HCT116 bCat-KO 1.6 (no result: H69AR inhibit, Fibroblast inh, HUVEC inhibit)
CSc1cc(-c2ccc(Cl)cc2)n(Cc2ccccc2)c(=O)c1C#N	H69AR inhibit 5.4, Fibroblast inh 27, HUVEC inhibit 8.8
CN1CCN(Cc2nc3c(c(=O)n(C)c(=O)n3C)n2CCc2ccccc2)CC1	none (no result: HCT116 PTEN-null, HCT116 bCat-KO)
COc1ccc2c(c1)Cc1sc(NC(=O)c3ccccc3)nc1-2	H69AR inhibit 11
Cc1ccc(NC2=C/C(=N\S(=O)(=O)c3cccs3)c3ccccc3C2=O)c(C)c1	HCT116 PTEN-null 1.3, H69AR inhibit 2.0, Fibroblast inh 2.2, HCT116 bCat-KO 1.5, HUVEC inhibit 2.9
COc1cc(C(=O)Oc2ccccc2/C=N/NC(=O)c2ccc(C)c(Cl)c2)cc(OC)c1OC	HCT116 PTEN-null 2.7, HCT116 bCat-KO 5.2 (no result: H69AR inhibit, Fibroblast inh, HUVEC inhibit)
COC(=O)c1sc(S(=O)(=O)Nc2ccc(Br)cc2)c(C(=O)OC)c1C	none (no result: H69AR inhibit, Fibroblast inh, HUVEC inhibit)
S=c1[nH]nc(COc2ccc3c(c2)OCO3)n1-c1ccccc1	H69AR inhibit 37
CC1CC(C)CN(CCCNC(=O)CCNC(=O)Cn2ccc3ccccc3c2=O)C1 (stereo not drawn)	none (no result: H69AR inhibit, Fibroblast inh, HUVEC inhibit)
O=C(Nc1cccc(C(F)(F)F)c1)c1ccc2nc(-c3ccco3)c(-c3ccco3)nc2c1	H69AR inhibit 32
O=C(CC(c1ccccc1)c1ccco1)Nc1nccs1 (stereo not drawn)	none (no result: H69AR inhibit, Fibroblast inh, HUVEC inhibit)
c1ccc(-c2nnc(-c3ccccn3)nc2NC2CCCCC2)cc1	H69AR inhibit 37, Fibroblast inh 19, HCT116 bCat-KO 4.0, HUVEC inhibit 18
O=C(Nc1cccc2ccccc12)c1ccc(Br)o1	none
CC(C)(C)C(=O)[C@@H]1[C@@H]2C(=O)N(Cc3ccccc3)C(=O)[C@@H]2[C@H]2c3ccccc3C=CN12	H69AR inhibit 34
CCOc1ccc2[nH]c(=O)c(CN(Cc3cccs3)C(CC)c3nnnn3C(C)(C)CC)cc2c1 (stereo not drawn)	H69AR inhibit 4.9
CCCc1nc2c(C)cc(C)cc2c(N)c1CC	none (no result: H69AR inhibit, Fibroblast inh, HUVEC inhibit)
Nc1nnc(SCC(=O)NN2C(=O)NC3(CCCCC3)C2=O)s1	none (no result: H69AR inhibit, Fibroblast inh, HUVEC inhibit)
CCOC(=O)N1CCN(C(=O)c2ccc(Cl)c(S(=O)(=O)Nc3ccccc3)c2)CC1	H69AR inhibit 32
COc1ccccc1C(=O)Nc1cc2ccccc2oc1=O	H69AR inhibit 32
Cn1c(Cn2nnc3ccccc32)nnc1SCC(=O)Nc1nccs1	none (no result: H69AR inhibit, Fibroblast inh, HUVEC inhibit)
COc1ccccc1NC(=O)c1ccc(NC(=O)COC(=O)C2(C)CC2(Cl)Cl)cc1 (stereo not drawn)	none (no result: H69AR inhibit, Fibroblast inh, HUVEC inhibit)
CCn1c(SCc2ccc(Cl)cc2Cl)nc2nc3c(cc2c1=O)CCCC3	none (no result: H69AR inhibit, Fibroblast inh, HUVEC inhibit)
COc1ccccc1N1CCN(c2cc(=O)n(Cc3ccc(F)cc3)c(=O)[nH]2)CC1	H69AR inhibit 30
CCOC(=O)C1C(=O)C=C(c2ccc(Br)cc2)CC1c1ccco1 (stereo not drawn)	H69AR inhibit 28
Cc1cc(=O)[nH]c(N=N/C(=N/Nc2ccccc2C)c2ccccc2)n1	HCT116 PTEN-null 3.6, H69AR inhibit 26, Fibroblast inh 24, HUVEC inhibit 12
O=C1COc2ccc(C(=O)CSc3nnnn3-c3ccccc3)cc2N1	none
CCOc1ccc(C(=O)CC(=O)C(=O)NCCc2ccc(OC)c(OC)c2)cc1	none (no result: H69AR inhibit, Fibroblast inh, HUVEC inhibit)
CCCn1c(NC(=O)c2ccccc2)nc2ccccc21	H69AR inhibit 31
COc1cc(-c2cc(OC)c3c(C)oc(C)c3c(=O)c2)ccc1O	H69AR inhibit 30
CCCc1sc(N/N=C/c2ccccn2)nc1-c1ccc(F)cc1	HCT116 PTEN-null 3.1, H69AR inhibit 13, Fibroblast inh 19, HCT116 bCat-KO 3.2, HUVEC inhibit 15
CC(=O)c1cc2c(cc1NC(=O)c1cc(C)nn1-c1ccccc1)OCO2	H69AR inhibit 33
CC(NC(=O)c1ccccc1)c1nc2ccccc2n1Cc1ccccc1F (stereo not drawn)	H69AR inhibit 12
C=CC[C@H]1CC(Cc2ccccc2)=C[C@H](CC=C)N1	none (no result: H69AR inhibit, Fibroblast inh, HUVEC inhibit)
CN(C(=S)NC(=O)CCCOc1ccc(Cl)cc1Cl)c1ccccc1	none (no result: H69AR inhibit, Fibroblast inh, HUVEC inhibit)
Cc1noc(C)c1C(=O)N1CCCC1	none
CN1C2C=C3C(C#N)=C(N)C(C#N)(C#N)[C@@H](c4cccc(F)c4)[C@@H]3C1CC2 (stereo partly drawn)	none
C=CCn1c(=O)/c(=C/c2ccc(F)cc2)s/c1=C(\C#N)c1nnc2n1CCCCC2	H69AR inhibit 39
Oc1c(C(Nc2ccccn2)c2ccccn2)ccc2cccnc12 (stereo not drawn)	HCT116 PTEN-null 2.5, H69AR inhibit 6.4, Fibroblast inh 5.0, HCT116 bCat-KO 3.0
CC1(C)Cc2c(C#N)c(SCc3ccccc3)nc(N3CCOCC3)c2CO1	none
CCOC(=O)c1[nH]c2c(c1C)C(=O)CC(c1ccc(F)cc1)C2 (stereo not drawn)	none
COc1ccc2c(c1)[nH]c(=O)c1sc3ccccc3c12	HCT116 bCat-KO 5.1 (no result: H69AR inhibit, Fibroblast inh, HUVEC inhibit)
Cc1cccc(NC(c2ccc(C)s2)c2ccc3ccc(C)nc3c2O)n1 (stereo not drawn)	HCT116 PTEN-null 1.7, HCT116 bCat-KO 2.4 (no result: H69AR inhibit, Fibroblast inh, HUVEC inhibit)
